According to ChEMBL document CHEMBL1153878, “Hansch analysis of veratric acid derivatives as antimicrobial agents” (2009):
Values after ≈ are worked out from the molar mass of the structure shown.

Key:
Type in all cases: functional
Staphylococcus aureus = assay: Antibacterial activity against Staphylococcus aureus MTCC 1430 by serial dilution method; parameters: -logMIC: scale not given here; conditions: for MIC: Staphylococcus aureus, MTCC 1430, read-out: MIC
Outline: (§1)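 Tube serial dilution in 1 ml sterile double strength nutrient broth I.P., test range […] per ml. Inoculum: […] of a saline suspension at 10⁵ cfu/ml from a fresh 24-h culture, grown in double strength nutrient broth at 37 ± 1 °C. […] Exact MIC refined by further dilution of the stock.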

Aspergillus niger = assay: Antifungal activity against Aspergillus niger MTCC 2425 by serial dilution method; parameters: -logMIC: scale not given here; conditions: for MIC: Aspergillus niger, MTCC 2425, read-out: MIC
Escherichia coli = assay: Antibacterial activity against Escherichia coli MTCC 739 by serial dilution method; parameters: -logMIC: scale not given here; conditions: for MIC: Escherichia coli, MTCC 739, read-out: MIC; outline: as §1
Bacillus subtilis = assay: Antibacterial activity against Bacillus subtilis MTCC 2423 by serial dilution method; parameters: -logMIC: unit not given here; conditions: for MIC: Bacillus subtilis, MTCC 2423, read-out: MIC; outline: as §1
Candida albicans = assay: Antifungal activity against Candida albicans MTCC 227 by serial dilution method; parameters: -logMIC: unit not given here; conditions: for MIC: Candida albicans, MTCC 227, read-out: MIC

Structure (SMILES)	MIC (Staphylococcus aureus) [µg/mL]	MIC (Aspergillus niger) [µg/mL]	MIC (Escherichia coli) [µg/mL]	MIC (Bacillus subtilis) [µg/mL]	MIC (Candida albicans) [µg/mL]	-logMIC (Staphylococcus aureus)	-logMIC (Aspergillus niger)	-logMIC (Escherichia coli)	-logMIC (Bacillus subtilis)	-logMIC (Candida albicans)
COc1ccc(C(=O)Nc2ccc(C)cc2)cc1OC	18.5 (≈ 68.2 µM)	12.5 (≈ 46.1 µM)	17 (≈ 62.7 µM)	13 (≈ 47.9 µM)	13 (≈ 47.9 µM)	1.15	1.35	1.2	1.31	1.32
COc1ccc(NC(=O)c2ccc(OC)c(OC)c2)cc1	18 (≈ 62.6 µM)	11.5 (≈ 40 µM)	19 (≈ 66.1 µM)	12 (≈ 41.8 µM)	12.5 (≈ 43.5 µM)	1.2	1.4	1.18	1.38	1.36
COc1ccc(C(=O)Nc2cccc([N+](=O)[O-])c2)cc1OC	18 (≈ 59.5 µM)	13 (≈ 43 µM)	13 (≈ 43 µM)	10.5 (≈ 34.7 µM)	16 (≈ 52.9 µM)	1.22	1.36	1.36	1.46	1.27
COc1ccc(C(=O)Nc2ccc(Br)cc2)cc1OC	19 (≈ 56.5 µM)	12.5 (≈ 37.2 µM)	19 (≈ 56.5 µM)	13 (≈ 38.7 µM)	15 (≈ 44.6 µM)	1.25	1.44	1.25	1.4	1.34
COc1ccc(C(=O)Nc2cccc(O)c2)cc1OC	17 (≈ 62.2 µM)	12 (≈ 43.9 µM)	19 (≈ 69.5 µM)	15 (≈ 54.9 µM)	12 (≈ 43.9 µM)	1.2	1.36	1.16	1.26	1.36
COC(=O)c1ccc(OC)c(OC)c1 [VERATRIC ACID METHYL ESTER]	18 (≈ 91.7 µM)	14 (≈ 71.4 µM)	18 (≈ 91.7 µM)	12 (≈ 61.2 µM)	12 (≈ 61.2 µM)	1.04	1.15	1.04	1.2	1.2
COc1ccc(C(=O)O)cc1OC [VERATRIC ACID]	18 (≈ 98.8 µM)	14 (≈ 76.8 µM)	16 (≈ 87.8 µM)	9 (≈ 49.4 µM)	11 (≈ 60.4 µM)	1.01	1.11	1.06	1.31	1.22

Continued by falling MIC (Staphylococcus aureus), values first:

MIC (Staphylococcus aureus) [µg/mL]	MIC (Aspergillus niger) [µg/mL]	MIC (Escherichia coli) [µg/mL]	MIC (Bacillus subtilis) [µg/mL]	MIC (Candida albicans) [µg/mL]	Structure (SMILES)	-logMIC (Staphylococcus aureus)	-logMIC (Aspergillus niger)	-logMIC (Escherichia coli)	-logMIC (Bacillus subtilis)	-logMIC (Candida albicans)
17 (≈ 56.2 µM)	13 (≈ 43 µM)	21 (≈ 69.5 µM)	11.5 (≈ 38 µM)	14 (≈ 46.3 µM)	COc1ccc(C(=O)Nc2ccc([N+](=O)[O-])cc2)cc1OC	1.25	1.35	1.16	1.41	1.32
17 (≈ 59.2 µM)	14 (≈ 48.7 µM)	17 (≈ 59.2 µM)	13 (≈ 45.2 µM)	15 (≈ 52.2 µM)	COc1ccccc1NC(=O)c1ccc(OC)c(OC)c1	1.23	1.32	1.23	1.34	1.29
17 (≈ 62.7 µM)	12.5 (≈ 46.1 µM)	17 (≈ 62.7 µM)	13 (≈ 47.9 µM)	10 (≈ 36.9 µM)	COc1ccc(C(=O)Nc2cccc(C)c2)cc1OC	1.2	1.35	1.2	1.31	1.42
